Results of several laboratories.
Compare with care: the assays were run in different laboratories.

CSc1ccc(-c2nc3ccc(C)cc3[nH]2)cc1 — IC50 (human Rhabdomyosarcoma cell; cell growth or viability; MTT; 48 h): 39 µM
COc1cc(/C=C/C(=O)CC(=O)/C=C/c2ccc(O)c(OC)c2)ccc1O — IC50 (CHO-K1; cell growth or viability; MTT; 72 h): 44.9 µM
Fc1ccc(-c2nc3ccccc3n2Cc2ccccc2)cc1 — IC50 (human Rhabdomyosarcoma cell; cell growth or viability; MTT): 28 µM
COc1cccc2c1C(=O)c1c(O)c3c(c(O)c1C2=O)C[C@@](O)(C(=O)CO)C[C@@H]3O[C@H]1C[C@H](N)[C@H](O)[C@H](C)O1 — IC50 (CHO-K1; cell growth or viability; SRB; 72 h): 2.4 µM
CC(C)C[C@H](NC(=O)[C@H](Cc1ccccc1)NC(=O)c1cnccn1)B(O)O — IC50 (OV56; cell growth or viability; ATP luminescence): 0.011 µM
COCCCN1C(/C=C/c2cccnc2)=CC(=O)CC1c1cccnc1 (stereo not shown) — IC50 (CHO-K1; cell growth or viability; SRB; 72 h): > 75 µM
O=C(O)Cc1ccccc1Nc1c(Cl)cccc1Cl — IC50 (RAW264.7; IL-6 release; inhibitor; LPS-stimulated): 10.2 µM
Cc1ccc2nc(-c3cccc(O)c3)[nH]c2c1 — IC50 (human Rhabdomyosarcoma cell; cell growth or viability; MTT; 48 h): 19.3 µM
COc1cc(/C=C/C(=O)CC(=O)/C=C/c2ccc(O)c(OC)c2)ccc1O — IC50 (CHO-K1; cell growth or viability; SRB; 72 h): 33.5 µM
COc1cc(/C=C/c2cc(/C=C/c3cccc4cnccc34)[nH]n2)ccc1O — IC50 (CHO-K1; cell growth or viability; MTT; 72 h): 8.4 µM
